Data on 97 variants can be found in the RNAGym collection of RNA variant scans (doi:10.1002/anie.201605470).

First the molecules themselves.
B1: Osa-1-4 twister ribozyme (parent)
chain: CCGCCUAACACUGCCAAUGCCGGUCCCAAGCCCGGAUAAAAGUGGAGGGGGCGG

The variants in the data set derive from B1. Kind of data set: self-cleavage, relative activity (ratio to wild type); higher = more cleavage; co-transcriptional. The procedure, abridged: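 A DNA template was synthesised for a 54-nucleotide twister ribozyme from Oryza sativa, with 97 % wild-type base and 1 % of each other base at each of the 48 positions downstream of the cleavage site. The ribozyme cleaved itself co-transcriptionally during 2 h of in vitro transcription at 37 °C. Reverse transcription with a template-switching oligonucleotide, PCR amplification and deep sequencing followed, and cleavage status came from reads with or without upstream sequence. Relative activity is the fraction cleaved normalised to wild type.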
Regarding CCGCCUAACACUGCCAAUGCCCGUCCCAAGCCCGGAUAAAAGUGGAGGGGGCUG, the self-cleavage was 0.04. With CCGCCUAACACUGCCAAUGCCCGUCCCAAGCCCGGAUAAAAGUGGAGGGGGCCG, the self-cleavage amounted to 0.03. The result for CCGCCUAACACUGCCAAUGCCCGUCCCAAGCCCGGAUAAAAGUGGAGGGGGCAG reads 0.06. Turning to CCGCCUAACACUGCCAAUGCCUGUCCCAAGCCCGGAUAAAAGUCGAGGGGGCGG, the self-cleavage is 0.81. Regarding CCGCCUAACACUGCCAAUGCCUGUCCCAAGCCCGGAUAAAAGUUGAGGGGGCGG, the self-cleavage came out at 0.47.

Turning to CCGCCUAACACUGCCAAUGCCUGUCCCAAGCCCGGAUAAAAGUAGAGGGGGCGG, the self-cleavage was 0.72.

For CCGCCUAACACUGCCAAUGCCUGGCCCAAGCCCGGAUAAAAGUGGAGGGGGCGG, the self-cleavage turned out to be 0.07. Regarding CCGCCUAACACUGCCAAUGCCUGCCCCAAGCCCGGAUAAAAGUGGAGGGGGCGG, the self-cleavage amounted to 0.06. Turning to CCGCCUAACACUGCCAAUGCCUGACCCAAGCCCGGAUAAAAGUGGAGGGGGCGG, the self-cleavage is 0.13. As for CCGCCUAACACUGCCAAUGCCCGUCCCAAGCCCGGACAAAAGUGGAGGGGGCGG, the figure is 0.14; as for CCGCCUAACACUGCCAAUGCCCGUCCCAAGCCCGGAGAAAAGUGGAGGGGGCGG, 0.17; as for CCGCCUAACACUGCCAAUGCCCGUCCCAAGCCCGGAAAAAAGUGGAGGGGGCGG, 0.14. On to CCGCCUAACACUGCCAAUGCCUGUCCCAAGCCCGGAUAAAAGUGGAGGGGGCUG, for which the self-cleavage was found to be 0.12. For CCGCCUAACACUGCCAAUGCCUGUCCCAAGCCCGGAUAAAAGUGGAGGGGGCCG, the self-cleavage turned out to be 0.05. The result for CCGCCUAACACUGCCAAUGCCUGUCCCAAGCCCGGAUAAAAGUGGAGGGGGCAG reads 0.1.

CCGCCUAACACUGCCAAUGCCCGUCCCAAGCCCGGAUAAAAGUGGAGGGGCCGG: the self-cleavage worked out at 0.03. The result for CCGCCUAACACUGCCAAUGCCCGUCCCAAGCCCGGAUAAAAGUGGAGGGGUCGG reads 0.04. As for CCGCCUAACACUGCCAAUGCCCGUCCCAAGCCCGGAUAAAAGUGGAGGGGACGG, the figure is 0.04; as for CCGCCUAACACUGCCAAUGCCUGUCCCAAGCCCGGAUAAAAGUGGAAGGGGCGG, 0.07; as for CCGCCUAACACUGCCAAUGCCUGUCCCAAGCCCGGAUAAAAGUGGACGGGGCGG, 0.05.

For CCGCCUAACACUGCCAAUGCCUGUCCCAAGCCCGGAUAAAAGUGGAUGGGGCGG, the self-cleavage was 0.07. The result for CCGCCUAACACUGCCAAUGCCUGUCCCAAGCCCGGAUAAAAGUGGAGGGGACGG reads 0.1; that for CCGCCUAACACUGCCAAUGCCUGUCCCAAGCCCGGAUAAAAGUGGAGGGGCCGG, 0.08. As for CCGCCUAACACUGCCAAUGCCUGUCCCAAGCCCGGAUAAAAGUGGAGGGGUCGG, the figure is 0.38; as for CCGCCUAACACUGCCAAUGCCCGUCCCAAGCCCGGAUAAAAGUGGAGGAGGCGG, 0.03; as for CCGCCUAACACUGCCAAUGCCCGUCCCAAGCCCGGAUAAAAGUGGAGGCGGCGG, 0.03. Turning to CCGCCUAACACUGCCAAUGCCCGUCCCAAGCCCGGAUAAAAGUGGAGGUGGCGG, the self-cleavage is 0.03. As for CCGCCUAACACUGCCAAUGCCUGUCCCAAGCCCGGAUAAAAGUGGAGGGGGCGU, the figure is 0.6; as for CCGCCUAACACUGCCAAUGCCUGUCCCAAGCCCGGAUAAAAGUGGAGGGGGCGC, 0.64; as for CCGCCUAACACUGCCAAUGCCUGUCCCAAGCCCGGAUAAAAGUGGAGGGGGCGA, 0.58. Take CCGCCUAACACUGCCAAUGCCUGUCCCAAGCCCGGAAAAAAGUGGAGGGGGCGG: the self-cleavage amounted to 0.93. As for CCGCCUAACACUGCCAAUGCCUGUCCCAAGCCCGGAGAAAAGUGGAGGGGGCGG, the self-cleavage was 0.92.

Take CCGCCUAACACUGCCAAUGCCUGUCCCAAGCCCGGACAAAAGUGGAGGGGGCGG: the self-cleavage was found to be 0.55. With CCGCCUAACACUGCCAAUGCCCGUCCCAAGCCCGGAUAAAAGUGGAUGGGGCGG, the self-cleavage is 0.04. For the variant CCGCCUAACACUGCCAAUGCCCGUCCCAAGCCCGGAUAAAAGUGGACGGGGCGG, the self-cleavage stood at 0.02. As for CCGCCUAACACUGCCAAUGCCCGUCCCAAGCCCGGAUAAAAGUGGAAGGGGCGG, the self-cleavage was 0.03. The result for CCGCCUAACACAGCCAAUGCCCGUCCCAAGCCCGGAUAAAAGUGGAGGGGGCGG reads 0.05. The result for CCGCCUAACACGGCCAAUGCCCGUCCCAAGCCCGGAUAAAAGUGGAGGGGGCGG reads 0.03; that for CCGCCUAACACCGCCAAUGCCCGUCCCAAGCCCGGAUAAAAGUGGAGGGGGCGG, 0.07. The result for CCGCCUAACACUGCCAAUGCCUGUCCCAAGCCCGGAUAAAAGUGGAGCGGGCGG reads 0.06; that for CCGCCUAACACUGCCAAUGCCUGUCCCAAGCCCGGAUAAAAGUGGAGUGGGCGG, 0.05; that for CCGCCUAACACUGCCAAUGCCUGUCCCAAGCCCGGAUAAAAGUGGAGAGGGCGG, 0.04. In the case of CCGCCUAACACUGCCAAUGCCGAUCCCAAGCCCGGAUAAAAGUGGAGGGGGCGG, the self-cleavage was determined as 0.8. As for CCGCCUAACACUGCCAAUGCCUGUCCCAAGCCCGGAUAAAAGUGGAGGGGGCGG, the figure is 0.93; as for CCGCCUAACACUGCCAAUGCCUGUCCCAAGCCCGGAUAAAAGAGGAGGGGGCGG, 0.12. The result for CCGCCUAACACUGCCAAUGCCUGUCCCAAGCCCGGAUAAAAGCGGAGGGGGCGG reads 0.1; that for CCGCCUAACACUGCCAAUGCCUGUCCCAAGCCCGGAUAAAAGGGGAGGGGGCGG, 0.08; that for CCGCCUAACACUGCCAAUGCCCGUCCCAAGCCCGGAUAAAAGUGGAGGGGGCGC, 0.15. The result for CCGCCUAACACUGCCAAUGCCCGUCCCAAGCCCGGAUAAAAGUGGAGGGGGCGU reads 0.16; that for CCGCCUAACACUGCCAAUGCCCGUCCCAAGCCCGGAUAAAAGUGGAGGGGGCGA, 0.08.

Turning to CCGCCUAACACUGCCAAUGCCCGUCCCAAGCCCGGAUAAAAGUGUAGGGGGCGG, the self-cleavage is 0.03. As for CCGCCUAACACUGCCAAUGCCUGUCCCAAGCCCGCAUAAAAGUGGAGGGGGCGG, the figure is 0.11. As for CCGCCUAACACUGCCAAUGCCUGUCCCAAGCCCGUAUAAAAGUGGAGGGGGCGG, the figure is 0.41; as for CCGCCUAACACUGCCAAUGCCUGUCCCAAGCCCGAAUAAAAGUGGAGGGGGCGG, 0.36; as for CCGCCUAACACUGCCAAUGCCGAUCCCAAACCCGGAUAAAAGUGGAGGGGGCGG, 0.04.

Turning to CCGCCUAACACUGCCAAUGCCUGUCCCAAGCCCGGAUAAAAGUGUAGGGGGCGG, the self-cleavage was found to be 0.06. As for CCGCCUAACACUGCCAAUGCCUGUCCCAAGCCCGGAUAAAAGUGCAGGGGGCGG, the figure is 0.04; as for CCGCCUAACACUGCCAAUGCCUGUCCCAAGCCCGGAUAAAAGUGAAGGGGGCGG, 0.11; as for CCGCCUAACACUGCCAAUGCCUGUCCCAAGCCCGGAUAAAAGUGGAGGGAGCGG, 0.91. As for CCGCCUAACACUGCCAAUGCCUGUCCCAAGCCCGGAUAAAAGUGGAGGGUGCGG, the figure is 0.75; as for CCGCCUAACACUGCCAAUGCCUGUCCCAAGCCCGGAUAAAAGUGGAGGGCGCGG, 0.3; as for CCGCCUAACACUGCCAAUGCCCGUCCCAAGCCCGGAUAAAAGUGGAGCGGGCGG, 0.02. Take CCGCCUAACACUGCCAAUGCCCGUCCCAAGCCCGGAUAAAAGUGGAGUGGGCGG: the self-cleavage amounted to 0.02. The result for CCGCCUAACACUGCCAAUGCCCGUCCCAAGCCCGGAUAAAAGUGGAGAGGGCGG reads 0.02; that for CCGCCUAACACUGCCAAUGCCCGUCCCAAGCCCGGAUAAAAGUGGAGGGUGCGG, 0.11; that for CCGCCUAACACUGCCAAUGCCCGUCCCAAGCCCGGAUAAAAGUGGAGGGCGCGG, 0.05.

As to CCGCCUAACACUGCCAAUGCCCGUCCCAAGCCCGGAUAAAAGUGGAGGGAGCGG, the self-cleavage was 0.34.

Regarding CCGCCUAACACUGCCAAUGCCUGUCCCAAGCCCGGAUAAAAGUGGAGGUGGCGG, the self-cleavage amounted to 0.05.

In the case of CCGCCUAACACUGCCAAUGCCUGUCCCAAGCCCGGAUAAAAGUGGAGGCGGCGG, the self-cleavage came out at 0.05. As for CCGCCUAACACUGCCAAUGCCUGUCCCAAGCCCGGAUAAAAGUGGAGGAGGCGG, the figure is 0.07. Regarding CCGCCUAACACUGCCAAAGCCCGUCCCAAGCCCGGAUAAAAGUGGAGGGGGCGG, the self-cleavage is 0.14. As for CCGCCUAACACUGCCAAGGCCCGUCCCAAGCCCGGAUAAAAGUGGAGGGGGCGG, the figure is 0.17. Turning to CCGCCUAACACUGCCAACGCCCGUCCCAAGCCCGGAUAAAAGUGGAGGGGGCGG, the self-cleavage came out at 0.1. CCGCCUAACACUGCCAAUGCCUGUCCCAACCCCGGAUAAAAGUGGAGGGGGCGG: the self-cleavage was determined as 0.04. The result for CCGCCUAACACUGCCAAUGCCUGUCCCAAUCCCGGAUAAAAGUGGAGGGGGCGG reads 0.03; that for CCGCCUAACACUGCCAAUGCCUGUCCCAAACCCGGAUAAAAGUGGAGGGGGCGG, 0.03; that for CCGCCUAACACUGCCAAUGCCCGCCCCAAGCCCGGAUAAAAGUGGAGGGGGCGG, 0.03. With CCGCCUAACACUGCCAAUGCCCGACCCAAGCCCGGAUAAAAGUGGAGGGGGCGG, the self-cleavage was 0.04. For the variant CCGCCUAACACUGCCAAUGCCCGGCCCAAGCCCGGAUAAAAGUGGAGGGGGCGG, the self-cleavage was determined as 0.03. As for CCGCCUAACACUGCCAAUGCCUAUCCCAAGCCCGGAUAAAAGUGGAGGGGGCGG, the figure is 0.08; as for CCGCCUAACACUGCCAAUGCCUUUCCCAAGCCCGGAUAAAAGUGGAGGGGGCGG, 0.07; as for CCGCCUAACACUGCCAAUGCCUCUCCCAAGCCCGGAUAAAAGUGGAGGGGGCGG, 0.04. CCGCCUAACACUGCCAAUGCCUGUCCCAAGCCCGGAUAAAAUUGGAGGGGGCGG: the self-cleavage is 0.05.

On to CCGCCUAACACUGCCAAUGCCUGUCCCAAGCCCGGAUAAAAAUGGAGGGGGCGG, for which the self-cleavage was 0.08. Turning to CCGCCUAACACUGCCAAUGCCUGUCCCAAGCCCGGAUAAAACUGGAGGGGGCGG, the self-cleavage stood at 0.07. As for CCGCCUAACACAGCCAAUGCCUGUCCCAAGCCCGGAUAAAAGUGGAGGGGGCGG, the self-cleavage was 0.13. For the variant CCGCCUAACACCGCCAAUGCCUGUCCCAAGCCCGGAUAAAAGUGGAGGGGGCGG, the self-cleavage was 0.1. As to CCGCCUAACACGGCCAAUGCCUGUCCCAAGCCCGGAUAAAAGUGGAGGGGGCGG, the self-cleavage was determined as 0.05. With CCGCCUAACACUGCCAAUGCCCGUCCCAAGCCCGGAUAAAAGCGGAGGGGGCGG, the self-cleavage is 0.03.

Take CCGCCUAACACUGCCAAUGCCCGUCCCAAGCCCGGAUAAAAGAGGAGGGGGCGG: the self-cleavage was 0.04.

Take CCGCCUAACACUGCCAAUGCCCGUCCCAAGCCCGGAUAAAAGGGGAGGGGGCGG: the self-cleavage came out at 0.04.

As for CCGCCUAACACUGCCAAUGCCUGUCCCAAGCCCCGAUAAAAGUGGAGGGGGCGG, the self-cleavage turned out to be 0.4.

Take CCGCCUAACACUGCCAAUGCCUGUCCCAAGCCCUGAUAAAAGUGGAGGGGGCGG: the self-cleavage was determined as 0.79. On to CCGCCUAACACUGCCAAUGCCUGUCCCAAGCCCAGAUAAAAGUGGAGGGGGCGG, for which the self-cleavage stood at 0.19. The result for CCGCCUAACACUGCCAAGGCCUGUCCCAAGCCCGGAUAAAAGUGGAGGGGGCGG reads 0.82; that for CCGCCUAACACUGCCAAAGCCUGUCCCAAGCCCGGAUAAAAGUGGAGGGGGCGG, 0.84; that for CCGCCUAACACUGCCAACGCCUGUCCCAAGCCCGGAUAAAAGUGGAGGGGGCGG, 0.68.
